Results: ChEMBL document CHEMBL1140534, “Heteroaryl beta-tetralin ureas as novel antagonists of human TRPV1” (Bioorg Med Chem Lett, 2007)

Assays:
[1] = target: T1, Transient receptor potential cation channel subfamily V member 1 (Homo sapiens, UniProt Q8NER1); experiment: Displacement of [3H]RTX from human TRPV1 expressed in HEK293 cells; type: cell-based
Procedure, shortened: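 Membranes from hTRPV1/HEK293 cells, prepared in HEPES buffer pH 7.4 (20 mM HEPES, NaCl, sucrose, MgCl2, CaCl2, KCl). Incubated 60 min at 37 °C with 0.3–0.6 nM [3H]-RTX. Samples cooled on ice, alpha-acid glycoprotein added, then centrifuged and pellets counted by scintillation. Nonspecific binding defined with 200 nM unlabeled RTX. Reported as Ki.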

[2] = target: T1, Transient receptor potential cation channel subfamily V member 1; experiment: Antagonist activity at human recombinant TRPV1 expressed in HEK293 cells assessed as inhibition of capsaicin-induced calcium by FLIPR method; type: functional, cell-based
Procedure, shortened: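 Stably transfected hTRPV1/HEK293 cells grown on poly-D-lysine for 2 days, then loaded with Fluo-3/AM for 1 h. Each well receives a single compound concentration. Intracellular Ca2+ is read by FLIPR for 3 min before capsaicin is added at a final 15 nM to fully activate TRPV1. Antagonist potency is reported as IC50.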

T1 sequence (Q8NER1 whole entry): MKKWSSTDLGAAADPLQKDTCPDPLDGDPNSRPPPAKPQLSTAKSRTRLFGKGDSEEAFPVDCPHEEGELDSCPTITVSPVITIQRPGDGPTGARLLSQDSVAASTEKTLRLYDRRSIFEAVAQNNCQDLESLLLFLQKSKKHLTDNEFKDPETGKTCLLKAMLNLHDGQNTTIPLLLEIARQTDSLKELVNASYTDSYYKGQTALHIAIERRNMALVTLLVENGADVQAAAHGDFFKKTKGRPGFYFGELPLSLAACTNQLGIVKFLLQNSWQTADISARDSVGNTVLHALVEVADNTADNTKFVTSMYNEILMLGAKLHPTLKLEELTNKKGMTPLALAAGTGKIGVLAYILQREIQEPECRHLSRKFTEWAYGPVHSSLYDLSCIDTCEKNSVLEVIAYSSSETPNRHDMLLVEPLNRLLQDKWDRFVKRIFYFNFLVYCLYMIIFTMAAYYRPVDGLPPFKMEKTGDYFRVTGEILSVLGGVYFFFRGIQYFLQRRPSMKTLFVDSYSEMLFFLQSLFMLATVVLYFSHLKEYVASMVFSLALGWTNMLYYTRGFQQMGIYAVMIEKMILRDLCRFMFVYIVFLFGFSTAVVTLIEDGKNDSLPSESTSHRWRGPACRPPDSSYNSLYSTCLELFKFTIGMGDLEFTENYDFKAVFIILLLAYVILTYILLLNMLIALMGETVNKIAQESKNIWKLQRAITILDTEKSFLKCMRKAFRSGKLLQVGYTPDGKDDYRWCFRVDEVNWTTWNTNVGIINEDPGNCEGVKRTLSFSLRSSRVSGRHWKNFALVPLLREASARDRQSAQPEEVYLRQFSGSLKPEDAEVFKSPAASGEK

| Ki [1] | IC50 [2] | SMILES |
| --- | --- | --- |
| 0.8 nM | 350 nM | O=C(Nc1cccc2cnccc12)NC1CCc2cc(F)ccc2C1CC1CC1 (centres undefined) |
|  | 200 nM | O=C(Nc1cccc2cnccc12)NC1CCc2cc(O)ccc2C1Cc1ccccc1 (centres undefined) |
| 8 nM | 36 nM | COc1ccc(CC2c3ccc(OC)cc3CCC2NC(=O)Nc2cccc3cnccc23)cc1 (centres undefined) |
| 22 nM | 360 nM | O=C(Nc1cccc2ccc(O)cc12)NC1CCc2cc(F)ccc2C1Cc1ccc(C(F)(F)F)cc1 (centres undefined) |
| 1290 nM | 680 nM | COc1ccc(C(C)CNC(=O)Nc2cccc3cnccc23)cc1 (centres undefined) |
| 4 nM | 20 nM | O=C(Nc1cccc2cnccc12)NC1CCc2ccccc2C1Cc1ccccc1 (centres undefined) |
| 3 nM | 25 nM | COc1ccc2c(c1)CCC(NC(=O)Nc1cccc3cnccc13)C2Cc1ccccc1 (centres undefined) |
| 578 nM | 184 nM | COc1ccc(C(CNC(=O)Nc2cccc3cnccc23)Cc2cccnc2)cc1 (centres undefined) |
| 6 nM | 14 nM | COc1ccc(C(CNC(=O)Nc2cccc3cnccc23)Cc2ccccc2)cc1 (centres undefined) |
| 8 nM | 5 nM | O=C(NCC(Cc1ccccc1)c1ccc(F)cc1)Nc1cccc2cnccc12 (centres undefined) |
| 4 nM | 12 nM | O=C(Nc1cccc2cnccc12)NC1CCc2cc(F)ccc2C1Cc1ccccc1 (centres undefined) |
| 2 nM | 17 nM | O=C(Nc1cccc2cnccc12)NC1CCc2cc(Br)ccc2C1Cc1ccccc1 (centres undefined) |
| 1 nM | 22 nM | COc1ccc2c(c1)CCC(NC(=O)Nc1cccc3cnccc13)C2Cc1ccc(Br)cc1 (centres undefined) |
| 1 nM | 10 nM | O=C(Nc1cccc2cnccc12)NC1CCc2cc(F)ccc2C1Cc1ccc(C(F)(F)F)cc1 (centres undefined) |
| 11 nM | 63 nM | O=C(Nc1cccc2cnccc12)NC1CCc2cc(Cl)ccc2C1Cc1ccccc1 (centres undefined) |
| 5 nM | 86 nM | O=C(Nc1cccc2cnccc12)NC1CCc2ccc(Cl)cc2C1Cc1ccccc1 (centres undefined) |
| 20 nM | 19 nM | O=C(NCC(Cc1cccc(C(F)(F)F)c1)c1ccc(F)cc1)Nc1cccc2cnccc12 (centres undefined) |
| 4 nM | 140 nM | O=C(Nc1cccc2cnccc12)NC1CCc2cc(F)ccc2C1Cc1cccs1 (centres undefined) |
| 2 nM | 100 nM | C=CCC1c2ccc(F)cc2CCC1NC(=O)Nc1cccc2cnccc12 (centres undefined) |
| 10 nM | 60 nM | COc1ccc2c(c1)CCC(NC(=O)Nc1cccc3ccc(O)cc13)C2Cc1ccccc1 (centres undefined) |
| 20 nM | 230 nM | COc1cc2c(cc1OC)C(Cc1ccccc1)C(NC(=O)Nc1cccc3cnccc13)CC2 (centres undefined) |
| 4 nM |  | O=C(NCC(Cc1ccccc1)c1ccc(C(F)(F)F)cc1)Nc1cccc2cnccc12 (centres undefined) |
| 17 nM | 21 nM | COc1ccc2c(c1)CCC(NC(=O)Nc1cccc3cnccc13)C2Cc1ccc(C#N)cc1 (centres undefined) |
|  | > 1000 nM | COc1ccc2c(c1)CCC(NC(=O)Nc1cccc3cnccc13)C2Cc1cccnc1 (centres undefined) |
|  | > 1000 nM | N#CCC1c2ccc(Cl)cc2CCC1NC(=O)Nc1cccc2cnccc12 (centres undefined) |
| 2 nM | 16 nM | O=C(Nc1cccc2cnccc12)NC1CCc2c(Cl)cccc2C1Cc1ccccc1 (centres undefined) |
| 2 nM | 13 nM | COc1ccc2c(c1)CCC(NC(=O)Nc1cccc3cnccc13)C2Cc1cccc(Cl)c1 (centres undefined) |
| 16 nM | 83 nM | O=C(Nc1cccc2cnccc12)NC1CCc2cc(F)ccc2C1Cc1ccoc1 (centres undefined) |
| 2 nM | 2 nM | COc1ccc2c(c1)CCC(NC(=O)Nc1cccc3cnccc13)C2Cc1ccc(C(F)(F)F)cc1 (centres undefined) |
